Measurements as given in ChEMBL document CHEMBL2311381, “Synthesis and biological activity of aminophthalazines and aminopyridazines as novel inhibitors of PGE2 production in cells” (Bioorg Med Chem Lett, 2013).
pEC50: −log10 of the molar value. Calls of active or inactive are those of the source. No cut-off for these calls is given here.

Columns and labels:
[1] = biological target: T1, Prostaglandin G/H synthase 2 (Homo sapiens, UniProt P35354); experiment: (§1) Inhibition of COX-2 (unknown origin) at 5 uM; conditions: 5 µM
T1 sequence (P35354 whole entry): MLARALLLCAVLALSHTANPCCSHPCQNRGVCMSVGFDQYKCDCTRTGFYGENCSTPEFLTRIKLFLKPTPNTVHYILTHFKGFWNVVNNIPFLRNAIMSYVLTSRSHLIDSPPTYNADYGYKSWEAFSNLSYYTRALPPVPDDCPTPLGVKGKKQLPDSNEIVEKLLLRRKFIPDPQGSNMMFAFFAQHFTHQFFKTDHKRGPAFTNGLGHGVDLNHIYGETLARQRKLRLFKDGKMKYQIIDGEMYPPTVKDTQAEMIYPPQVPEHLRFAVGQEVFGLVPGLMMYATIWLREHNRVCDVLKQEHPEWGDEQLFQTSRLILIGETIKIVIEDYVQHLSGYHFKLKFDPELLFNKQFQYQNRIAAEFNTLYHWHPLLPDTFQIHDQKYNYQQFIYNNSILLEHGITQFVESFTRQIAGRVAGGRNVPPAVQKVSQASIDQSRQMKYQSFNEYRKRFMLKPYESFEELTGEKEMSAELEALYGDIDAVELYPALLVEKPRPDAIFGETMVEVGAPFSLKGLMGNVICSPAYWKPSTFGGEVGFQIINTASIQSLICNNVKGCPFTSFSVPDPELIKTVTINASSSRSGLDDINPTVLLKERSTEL
In short: (§2)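 Cell-free COX-2 activity measured with a fluorescent COX inhibitor screening kit, run per the kit instructions. Compounds were tested at 5 µM. Results are given as % inhibition ± SD (n = 3). Celecoxib served as the positive control. Dose-response curves were not run.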

[2] = (§3) Inhibition of IL-1beta-induced PGE2 production in human HCA-7 cells at 1 uM after 72 hrs by EIA; assay type: functional; conditions: HCA-7, 72 h
In short: (§4)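 HCA-7 colon cancer cells were grown overnight in DMEM/10% FBS, then serum-starved for 18 h. They were stimulated with 10 ng/ml IL-1β together with compound (DMSO solution) in serum-free medium for 72 h. PGE2 in the supernatant was measured by EIA. Single-concentration screening was at 1 µM, giving % reduction ± SD (n = 3). EC50 values came from increasing concentrations. Celecoxib served as the positive control.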

[3] = Inhibition of IL-1beta-induced PGE2 production in human HCA-7 cells after 72 hrs by EIA; assay type: functional, cell-based; conditions: HCA-7, 72 h; in short: as §4
[4] = biological target: T2, COX-2 (Prostaglandin G/H synthase 2) (Homo sapiens, UniProt P35354); experiment: as §1; in short: as §2
T2 sequence (P35354 whole entry): T1 sequence (P35354 whole entry)

[5] = biological target: HCA-7 cells (Homo sapiens); experiment: Inhibition of PGE2 production in human HCA-7 cells
HCA-7 = experiment: as §3; assay type: functional; in short: as §4

Structure (SMILES)	inhibition (INH) [1]	inhibition at 1 µM [2] [%]	pEC50 [3]	inhibition at 5 µM [4] [%]	pEC50 [5]	inhibition (HCA-7)
c1ccc(Oc2ccc(Nc3nnc(-c4ccccc4)c4ccccc34)cc2)cc1	Not Active	71.2				
Cc1ccc(Nc2nnc(-c3ccc(OC(C)C)cc3)c3ccccc23)cc1	Not Active	76.7	6.15			
COc1cccc(-c2nnc(Nc3ccc(C)cc3)c3ccccc23)c1		62				
COc1ccccc1-c1nnc(Nc2ccc(C)cc2)c2ccccc12	Not Active	77.2	6.23			
Cc1ccc(Nc2nnc(-c3cncnc3)c3ccccc23)cc1		15.1				
Oc1ccc(Nc2nnc(-c3ccccc3)c3ccccc23)cc1		26.7				
COc1ccc(-c2nnc(Nc3cccc(C)c3)c3ccccc23)cc1	Not Active	87.5	6.19			
Cc1ccc(Nc2nnc(-c3ccc4c(c3)OCO4)c3ccccc23)cc1		59				
COc1ccc(Nc2nnc(-c3ccc(C(=O)NCCO)cc3)c3ccccc23)cc1		39.2				
CCOc1ccc(-c2nnc(Nc3ccc(C)cc3)c3ccccc23)cc1	Not Active	75.3	6.24			
COc1ccc(N(C)c2nnc(-c3ccccc3)c3ccccc23)cc1		92.4	6.66	21.4		
CCc1ccc(Nc2nnc(-c3ccc(OC)cc3)c3ccccc23)cc1	Not Active	85	6.03			
Cc1ccc(Nc2nnc(-c3cccc(-c4ccccc4)c3)c3ccccc23)cc1	Not Active	84.2	6.27			
CCOC(=O)c1ccc(Nc2nnc(-c3ccccc3)c3ccccc23)cc1		18.4				
Clc1ccc(-c2csc(Nc3ccc(Oc4ccccc4)cc3)n2)cc1			6.48		6.48	
Cc1ccc(Nc2nnc(-c3cccc(Cl)c3)c3ccccc23)cc1	Not Active	75.2	6.07			
Cc1ccc(Nc2nnc(-c3ccccc3Cl)c3ccccc23)cc1	Not Active	97.2	6.42			
Cc1ccc(Nc2nnc(-c3ccccc3)c3ccccc23)cc1		98.9	7.51	23		
COc1ccc(-c2nnc(Nc3ccccc3)c3ccccc23)cc1		97.3	7.70	3		
Cc1cccc(Nc2nnc(-c3ccccc3)c3ccccc23)c1	Not Active	74.1	6.12			
Cc1ccc(Nc2nnc(-c3ccc(N(C)C)cc3)c3ccccc23)cc1		94.4	6.38	14.2		
Clc1cccc(Nc2nnc(-c3ccccc3)c3ccccc23)c1		79.4	6.30	10.1		
NS(=O)(=O)c1ccc(Nc2nnc(-c3ccccc3)c3ccccc23)cc1						inactive
Cc1ccc(Nc2ccc(-c3ccccc3)nn2)cc1		62.5				
COc1ccc(-c2nnc(N(C)c3ccc(C)cc3)c3ccccc23)cc1	Not Active	87	7.30			
COc1ccc(-c2nnc(Nc3ccc(C)cc3)c3ccccc23)cc1	Not Active	98.3	7.49			
COc1ccc(-c2nnc(Nc3ccc(OCC(N)=O)cc3)c3ccccc23)cc1						inactive
COc1ccc(-c2ccc(Nc3ccc(C)cc3)nn2)cc1		49				
COc1ccc(-c2nnc(Nc3ccc(Oc4ccccc4)cc3)c3ccccc23)cc1	Not Active	92.6	7.05			
